High-throughput results: PubChem BioAssay, several laboratories
m5-HT2A agonist – mouse Htr2a agonists via beta-arrestin recruitment, primary screen, cell-based, luminescence; activation, % at 7.6 µM; hit rate 0.66% among 360,000; CHO-K1 mHTR2A beta-arrestin complementation; percent of 30 µM serotonin response;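 active = activation above a run cutoff, the mean activation of all tested compounds plus 3 SD, cut at about 14% in these data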;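 note: 0% = plate median of compound wells and 100% = 30 µM serotonin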
APJ ag – agonists of human apelin receptor APJ, primary screen, CHO-K1 cells, PathHunter beta-arrestin, luminescence | P35414 | 0% DMSO wells, 100% apelin | activation, % at 20 µM | hit rate 0.11% among 330,000 | AID 2520, 2010;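 active = activation more than six SD over the plate average, tested at 20 µM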;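 note: 0% = DMSO alone and 100% = apelin-13 at 10 nM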
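Material: CHO-K1 APJ beta-arrestin complementation cell line; Input: cell density 1000 per well; Incubation: compound stimulation 90 min at 25 °C, detection 60 min; Signal: luminescence from split beta-galactosidase complementation, Galacton Star/Emerald II substrate; Controls: DMSO-only wells as negative, 10 nM Apelin-13 as positive control.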
APJ antagonist – antagonists of human apelin receptor APJ, primary screen, CHO-K1 cells, beta-arrestin complementation, luminescence | P35414 | inhibition, % at 20 µM | hit rate 0.32% among 330,000 | AID 2521, 2010;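 active = inhibition above about 40% at 20 µM, limit read from the data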;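 note: cells challenged with 10 nM apelin-13 agonist together with compound; plate controls were apelin-13 plus DMSO wells for no effect and DMSO wells lacking apelin-13 for full effect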
CCR6 antagonist – CCR6 receptor antagonists, primary screen, cell-based, CHO-K1, luminescence, beta-arrestin, uHTS. inhibition, % at 20 µM. C-C chemokine receptor type 6 (Homo sapiens), P51684. hit rate 0.49% among 340,000. CHO-K1 CCR6 PathHunter beta-arrestin, CCL20-stimulated;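 active = compounds whose inhibition of the agonist-driven luminescence signal at 20 µM reaches about 50%, limit read from the data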;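 note: cells stimulated with CCL20 at 14 nM final; plate controls were DMSO with CCL20 for no effect and DMSO without agonist for full effect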
CXCR6 inh – CXCR6 receptor inhibitors, primary screen, cell-based, beta-arrestin, luminescence, CHO-K1 PathHunter, 1536-well. inhibition, % at 20 µM. hit rate 0.36% among 360,000. C-X-C chemokine receptor type 6 (Homo sapiens), O00574; in the data active = inhibition above about 34%, passing the limit was not always enough;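 note: antagonist mode with CXCL16 agonist at 10 nM final; 0% = 10 nM CXCL16 with DMSO and 100% = unstimulated wells without agonist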
Target sequence (O00574 whole entry, looked up): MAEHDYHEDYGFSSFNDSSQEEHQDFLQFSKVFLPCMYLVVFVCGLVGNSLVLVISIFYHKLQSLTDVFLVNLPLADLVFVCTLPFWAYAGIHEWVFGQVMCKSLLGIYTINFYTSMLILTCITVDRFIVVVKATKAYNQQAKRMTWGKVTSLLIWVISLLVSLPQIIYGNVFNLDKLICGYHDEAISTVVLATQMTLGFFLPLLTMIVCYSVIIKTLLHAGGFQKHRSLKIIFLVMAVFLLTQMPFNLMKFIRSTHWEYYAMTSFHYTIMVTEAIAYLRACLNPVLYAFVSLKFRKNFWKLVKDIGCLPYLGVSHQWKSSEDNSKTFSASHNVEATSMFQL
EBI2 block – EBI2 receptor antagonists, beta-arrestin recruitment, primary screen, cell-based, luminescence, 7a,25-OHC stimulation, uHTS; hit rate 0.81% among 360,000; AID 651636, 2012; inhibition, % at 5 µM; 7a,25-OHC stimulated; in the data active = inhibition above about 38%;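 note: enzyme fragment complementation signal reports receptor beta-arrestin coupling in cells; 0% = agonist plus DMSO wells and 100% = wells without agonist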
CXCR6 antag conf – CXCR6 receptor antagonists, confirmation, cell-based, single concentration, beta-arrestin, luminescence | shares compounds with CXCR6 inh | AID 602409, 2012 | CHO-K1 CXCR6 PathHunter beta-arrestin | inhibition, % at 20 µM | hit rate 65% among 700;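 active = mean inhibition over four retests above 40%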;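 note: receptor stimulated with 10 nM CXCL16 agonist; beta-galactosidase fragment complementation upon beta-arrestin recruitment to receptor; plate controls were CXCL16 plus DMSO for no effect and DMSO without CXCL16 for full effect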
* hit, by the source's call; · = no result shown. Compounds with a hit are over-represented: about 2.1% of the library has one in this group of screens.

SMILES	m5-HT2A agonist	APJ ag	APJ antagonist	CCR6 antagonist	CXCR6 inh	EBI2 block	CXCR6 antag conf
CNC(=O)c1nnsc1S(=O)c1ccc(Cl)cc1 (centres undefined)	-2	-4	27	99*	96*	7	97*
Cc1ccc(C(=O)O/N=C\c2ccc(N3CCOCC3)c([N+](=O)[O-])c2)cc1	-2	2	-12	13	9	16	·
O=C(COc1ccc(Br)cc1Cl)NC(=S)N1CCc2ccccc21	-1	-4	12	44	57*	4	53*
CN(C)C(CNC(=O)CNC(=O)c1ccc(Br)cc1)c1ccccc1 (centres undefined)	3	-1	-16	1	-1	0	·
O=C(c1ccc(F)cc1)N1CCN(Cc2ccccc2)CC1	-7	-1	-1	-1	-4	9	·
CC(C)N(C)c1ncnc2c1ncn2[C@H]1CN(Cc2ccncc2)C[C@@H](CO)O1	4	·	·	·	2	10	·
O=C(NCc1ccco1)c1nc2ccccc2s1	-3	-4	5	6	41*	-8	11
C=C1C(=O)[C@]23C[C@H]1CCC2[C@@]1(C)C(C[C@@H]3O)[C@](C)(C(=O)OC)CC[C@@H]1O (some centres undefined)	-1	·	·	·	55*	38	70*
CCc1cc(-c2cnnn2Cc2ccccc2)ccc1-c1cn(CC(C)C)nn1	-6	·	·	·	60*	5	8
Cc1cc(C(=O)NNC(=O)/C=C/c2ccco2)c(C)o1	10	1	-5	16	-10	1	·
CCc1ccc(NC(=O)c2nc(S(=O)(=O)Cc3ccccc3)ncc2Cl)cc1	-4	1	-9	·	82*	39	80*
CCc1nc2ccccc2c(C(=O)OCC(=O)N(CCOC)c2c(N)n(Cc3ccccc3)c(=O)[nH]c2=O)c1C	-8	4	20	16	10	6	·
CN(C(=O)CSc1nnc(-c2cccs2)n1C1CC1)C1CCS(=O)(=O)C1 (centres undefined)	-5	6	6	12	6	-19	·
CCOc1ccc(N(CC(=O)N/N=C/c2ccccn2)S(=O)(=O)c2ccc(Cl)cc2)cc1	-2	-10	-9	19	40*	5	41*
O=C(Cn1cnc2c(NCc3ccccc3)ncnc21)N1CCN(c2ccccn2)CC1	4	·	·	25	-5	2	·
CCOc1ccccc1NC(=O)c1nc(S(=O)(=O)Cc2ccccc2)ncc1Cl	-1	-9	18	51*	56*	46*	53*
CNC(=O)C(=O)NCC1OCCCN1S(=O)(=O)c1ccc(F)cc1C (centres undefined)	1	0	8	-4	-5	2	·
O=C1CN(S(=O)(=O)c2cc(Br)ccc2Br)CCN1	0	-2	5	8	-6	-1	·
COc1ccc(-c2cc(=O)n(-c3ccc([N+](=O)[O-])cc3)[nH]2)cc1	1	-5	29	38	41*	1	14
CCN(CC)C(=O)CSc1nc2ncccc2[nH]1	4	2	-20	6	-2	-18	·
COc1cc2c(cc1NC(=O)c1ccc(C)c([N+](=O)[O-])c1)oc1ccccc12	4	1	13	-1	-1	0	·
O=C(NCc1ccc(F)cc1)c1cc(C2CCCCN2C(=O)c2ccccc2)on1 (centres undefined)	-7	·	·	·	9	5	·
CC(=O)Nc1nc2ccccc2n1CCOc1ccccc1Cl	-1	-5	29	46	41*	2	66*
Cc1sc(Cc2nc(O)cs2)nc1-c1ccccc1	3	-9	45*	33	52*	5	38
Cc1cc(O)c(-c2cc(O)c(C)cc2O)cc1O	-5	10	0	·	64*	27	80*
SMILES	m5-HT2A agonist	APJ ag	APJ antagonist	CCR6 antagonist	CXCR6 inh	EBI2 block	CXCR6 antag conf
Cc1cc2oc(=O)cc(CN3CCN(Cc4ccccc4)CC3)c2cc1O	-10	-3	-11	-4	-6	6	·
COc1ccc(NC(=O)CSc2nnnn2C2CCCCC2)cc1	-5	1	6	10	2	1	·
COc1ccc(CN(C(=O)c2snc(C(N)=O)c2N)C(C(=O)NC2CCCC2)c2ccco2)cc1 (centres undefined)	-1	-4	9	16	7	10	·
O=C1C=CC(=O)N1CCNc1ncc(C(F)(F)F)cc1Cl	-5	-1	-12	·	97*	11	77*
CCCn1c(Nc2nc3ccccc3n2C)nc2ccccc21	2	2	8	84*	70*	-10	5
CCc1ccccc1NC(=O)CN1CCN(CC(=O)Nc2ccc(-c3ccccc3)cc2)CC1	5	0	-1	18	-1	6	·
COc1ccc(N(C(=O)Cn2nnc(-c3ccc(Cl)cc3)n2)C(C(=O)NCC2CCCO2)c2ccncc2)cc1 (centres undefined)	7	-2	1	0	5	9	·
Cc1cccc(N=Cc2cc(Br)cc(Cl)c2O)c1	-2	-1	-11	28	54*	-12	38
CCCCC(=O)OCC(=O)Nc1cccc(S(=O)(=O)NC2=NCCCCC2)c1	3	-3	1	-14	3	5	·
C=CS(=O)(=O)c1ccc(Oc2ccc(S(=O)(=O)C=C)cc2)cc1	2	0	39	74*	64*	47*	66*
CCCc1cc(NCc2ccccn2)n2c(nc3ccccc32)c1C#N	-3	3	-20	2	59*	-38	-1
CCCCNC(=S)Nc1ccc(C(F)(F)F)cc1	-3	0	11	10	-15	4	·
O=C(Nc1cc(S(=O)(=O)N2CCOCC2)ccc1OCC(F)(F)F)C1CCCC1	7	·	·	·	8	-9	·
O=[N+]([O-])c1ccc(Sc2cccc3cccnc23)c([N+](=O)[O-])c1	-5	-4	37	56*	53*	33	70*
Cc1ccc(NC(=O)c2cc(N3C(=O)C=CC3=O)ccc2N2CCOCC2)cc1	2	·	·	·	89*	0	28
O=C(NC(=O)C(F)(F)F)Nc1ccc(S(=O)(=O)Nc2nccs2)cc1	0	-2	8	6	-4	6	·
C=C1C(=O)OC2C1CCC(C)=C1C(=O)C3OC3(C)C12 (centres undefined)	2	·	·	48	47*	52*	59*
